In ChEMBL document CHEMBL1275449, “Potent in vitro antifungal activities of naturally occurring acetylenic acids” (Antimicrob Agents Chemother, 2008):
Converted amounts (≈) assume the structure as drawn.

Key:
Nakaseomyces glabratus = assay: Antifungal activity against Candida glabrata ATCC 90030 after 48 hrs by CLSI methodCandida glabrata; assay type: functional, organism-based; conditions: ATCC 90030, 48 h
Method in brief: (§1)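 Candida inocula came from 24–72-h SD agar colonies suspended in saline. They were diluted by OD630 standard curve into RPMI 1640 (0.2% dextrose, 0.03% glutamine, 0.165 M MOPS, pH 7.0) to 1.5 × 10³ CFU/ml. Compounds were run as 11 twofold dilutions in 20% DMSO-saline, in duplicate, at 35°C for 48 h, with OD530 read before and after. Percent growth at the top concentration, IC50, MIC, and MFC (SD agar plating) were derived.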

Aspergillus fumigatus [1] = assay: Antifungal activity against Aspergillus fumigatus ATCC 90906 after 48 h by CLSI method; conditions: ATCC 90906, 48 h
SK-MEL = assay: Cytotoxicity against human SK-MEL cells up to 32 uM by neutral red method; assay type: cell-based
Method in brief: (§2)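 Neutral red uptake cytotoxicity, top concentration 32 μM.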

Aspergillus flavus = assay: Antifungal activity against Aspergillus flavus ATCC 204304 after 48 h by CLSI method; conditions: ATCC 204304, 48 h
Trichophyton rubrum [2] = assay: Antifungal activity against Trichophyton rubrum ATCC MYA-4438 by CLSI method; assay type: functional, organism-based
Method in brief: (§3)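 Growth scraped from 1- to 6-week-old potato dextrose slants and filtered through Miracloth. Diluted in 5% Alamar blue-RPMI 1640 (MOPS pH 7.0) to 2.7 × 10⁴ CFU/ml. Eleven twofold dilutions in duplicate. Fluorescence at 544 nm excitation/590 nm emission read before and after 35°C, 5 days. IC50 fitted from percent growth. MIC taken as no detectable growth; MFC from clear or blue wells plated on PD agar.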

BT-549 = assay: Cytotoxicity against human BT549 cells up to 32 uM by neutral red method; assay type: cell-based; method in brief: as §2
Trichophyton rubrum [3] = assay: Antifungal activity against Trichophyton rubrum ATCC 10218 by CLSI method; assay type: functional, organism-based; method in brief: as §3
Candida albicans [4] = assay: Antifungal activity against Candida albicans ATCC 90028 after 48 hrs by CLSI method; assay type: functional, organism-based; conditions: ATCC 90028, 48 h
Method in brief: (§4)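 CLSI broth microdilution. Colonies from 24–72 h SD agar suspended in saline and sized by OD630 standard curve. Inoculum 1.5 × 10³ CFU/ml (final) in RPMI 1640 (0.2% dextrose, 0.03% glutamine, 0.165 M MOPS, pH 7.0). Twofold dilutions (11 levels) from 20% DMSO-saline, in duplicate. 35°C for 48 h, OD530 read before and after. IC50 fitted from % growth. MIC: no detectable growth. MFC: subculture onto SD agar.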

Aspergillus niger = assay: Antifungal activity against Aspergillus niger ATCC 16404 after 48 h by CLSI method; conditions: ATCC 16404, 48 h
Candida albicans [5] = assay: Antifungal activity against Candida albicans ATCC 14053 after 48 hrs by CLSI method; assay type: functional, organism-based; conditions: ATCC 14053, 48 h; method in brief: as §4
Aspergillus fumigatus [6] = assay: Antifungal activity against Aspergillus fumigatus ATCC 204305 after 48 h by CLSI method; conditions: ATCC 204305, 48 h
Cryptococcus neoformans [7] = assay: Antifungal activity against Cryptococcus neoformans ATCC 90113 after 72 hrs by CLSI method; assay type: functional, organism-based; conditions: ATCC 90113, 72 h
Method in brief: (§5)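 SD broth replaced RPMI because growth in RPMI was poor; other CLSI conditions were kept. Inoculum was 1.5 × 10³ CFU/ml from colonies on SD agar, checked by plating. Twofold serial dilutions (11 concentrations) in 20% DMSO-saline were tested in duplicate. OD530 was read before and after incubation at 35°C for 72 h. Percent growth gave IC50; the MIC is the lowest concentration with no detectable growth.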

Vero = assay: Cytotoxicity against African green monkey Vero cells up to 32 uM by neutral red method; assay type: cell-based; conditions: chlorocebus sabaeus; method in brief: as §2
Pichia kudriavzevii = assay: Antifungal activity against Candida krusei ATCC 6258 after 48 hrs by CLSI method; assay type: functional, organism-based; conditions: ATCC 6258, 48 h; method in brief: as §1
Candida albicans [8] = assay: Antifungal activity against Fluconazole resistant Candida albicans clinical isolate 17 after 48 hrs by CLSI method; assay type: functional, organism-based; method in brief: as §4
[9] = test system: Trichophyton mentagrophytes; assay: Antifungal activity against Trichophyton mentagrophytes ATCC MYA-4439 by CLSI method; assay type: functional, organism-based; method in brief: as §3
KB = assay: Cytotoxicity against human KB cells up to 32 uM by neutral red method; assay type: cell-based; method in brief: as §2
[10] = test system: Trichophyton mentagrophytes; assay: Antifungal activity against Trichophyton mentagrophytes ATCC 9533 by CLSI method; assay type: functional, organism-based; method in brief: as §3
Candida albicans [11] = assay: Antifungal activity against Fluconazole resistant Candida albicans clinical isolate 1 after 48 hrs by CLSI method; assay type: functional, organism-based; method in brief: as §4
LLC-PK1 = assay: Cytotoxicity against pig LLC-PK1 cells up to 32 uM by neutral red method; assay type: cell-based, Sus scrofa; method in brief: as §2
SK-OV-3 = assay: Cytotoxicity against human SKOV3 cells up to 32 uM by neutral red method; assay type: cell-based; method in brief: as §2
Candida albicans [12] = assay: Antifungal activity against Candida albicans ATCC 32354 after 48 hrs by CLSI method; assay type: functional, organism-based; conditions: ATCC 32354, 48 h; method in brief: as §4
Candida albicans [13] = assay: Antifungal activity against Candida albicans ATCC 60193 after 48 hrs by CLSI method; assay type: functional, organism-based; conditions: ATCC 60193, 48 h; method in brief: as §4
Candida tropicalis = assay: Antifungal activity against Candida tropicalis ATCC 750 after 48 hrs by CLSI method; assay type: functional, organism-based; conditions: ATCC 750, 48 h
Method in brief: (§6)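 Yeast suspensions made from 3-5 colonies off 24-72 h SD agar plates in saline. They were diluted by OD630 standard curve in RPMI 1640 (0.2% dextrose, 0.03% glutamine, 0.165 M MOPS, pH 7.0) to 1.5 × 10³ CFU/ml. Twofold dilutions (11 concentrations, 20% DMSO-saline) run in duplicate. OD530 read before and after 35°C, 48 h. Line values are top test concentrations; no-growth endpoints give MIC/MFC.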

Candida parapsilosis = assay: Antifungal activity against Candida parapsilosis ATCC 22019 after 48 hrs by CLSI method; assay type: functional, organism-based; conditions: Lodderomyces parapsilosis, ATCC 22019, 48 h; method in brief: as §6
Cryptococcus neoformans [14] = assay: Antifungal activity against Cryptococcus neoformans ATCC 66031 after 72 hrs by CLSI method; assay type: functional, organism-based; conditions: ATCC 66031, 72 h; method in brief: as §5
Candida albicans [15] = assay: Antifungal activity against Candida albicans ATCC 200955 after 48 hrs by CLSI method; assay type: functional, organism-based; conditions: ATCC 200955, 48 h; method in brief: as §4

`CCCCCCCCCC#CCCCCC(=O)O` was tested, and the IC50 (Nakaseomyces glabratus) was greater than 198 µM, the IC50 (Aspergillus fumigatus [1]) was 166 µM and the Activity (SK-MEL) was “Non-toxic”. For the same compound, the IC50 (Aspergillus flavus) was 106 µM, the MFC (Aspergillus flavus) was 198 µM (≈ 50 µg/mL) and the MIC (Aspergillus flavus) was 198 µM (≈ 50 µg/mL). It also gave an IC50 (Trichophyton rubrum [2]) of 3.8 µM, an MFC (Trichophyton rubrum [2]) of 198 µM (≈ 50 µg/mL) and an MIC (Trichophyton rubrum [2]) of 31 µM (≈ 7.82 µg/mL). For the same compound, the Activity (BT-549) was “Non-toxic”, the IC50 (Trichophyton rubrum [3]) was 8.7 µM and the MFC (Trichophyton rubrum [3]) was 24.8 µM (≈ 6.26 µg/mL). It also gave an MIC (Trichophyton rubrum [3]) of 24.8 µM (≈ 6.26 µg/mL), an IC50 (Candida albicans [4]) of 56.8 µM and an MIC (Candida albicans [4]) of 99.1 µM (≈ 25 µg/mL). For the same compound, the IC50 (Aspergillus niger) was 101 µM, the IC50 (Candida albicans [5]) was 81.8 µM and the IC50 (Aspergillus fumigatus [6]) was 9.4 µM. It also gave an MFC (Aspergillus fumigatus [6]) of 198 µM (≈ 50 µg/mL), an MIC (Aspergillus fumigatus [6]) of 37.1 µM (≈ 9.36 µg/mL) and an IC50 (Cryptococcus neoformans [7]) of 52.4 µM. The Activity (Vero) was “Non-toxic”, the IC50 (Pichia kudriavzevii) was 2.9 µM and the MFC (Pichia kudriavzevii) was 49.5 µM (≈ 12.5 µg/mL). The MIC (Pichia kudriavzevii) was 6.2 µM (≈ 1.56 µg/mL), the IC50 (Candida albicans [8]) was 23.3 µM and the MFC (Candida albicans [8]) was 198 µM (≈ 50 µg/mL). For the same compound, the MIC (Candida albicans [8]) was 99.1 µM (≈ 25 µg/mL), the IC50 [9] was 3.9 µM and the MFC [9] was 12.4 µM (≈ 3.13 µg/mL). For the same compound, the MIC [9] was 9.3 µM (≈ 2.35 µg/mL), the Activity (KB) was “Non-toxic” and the IC50 [10] was 2.3 µM. For the same compound, the MFC [10] was 6.2 µM (≈ 1.56 µg/mL), the MIC [10] was 4.6 µM (≈ 1.16 µg/mL) and the IC50 (Candida albicans [11]) was 40.5 µM. The MIC (Candida albicans [11]) was 99.1 µM (≈ 25 µg/mL), the Activity (LLC-PK1) was “Non-toxic” and the Activity (SK-OV-3) was “Non-toxic”. The IC50 (Candida albicans [12]) was 50.3 µM, the MIC (Candida albicans [12]) was 198 µM (≈ 50 µg/mL) and the IC50 (Candida albicans [13]) was 85.9 µM. The IC50 (Candida tropicalis) was 29.5 µM, the MFC (Candida tropicalis) was 99.1 µM (≈ 25 µg/mL) and the MIC (Candida tropicalis) was 74.3 µM (≈ 18.8 µg/mL). For the same compound, the IC50 (Candida parapsilosis) was greater than 198 µM, the IC50 (Cryptococcus neoformans [14]) was 1.2 µM and the MFC (Cryptococcus neoformans [14]) was 99.1 µM (≈ 25 µg/mL). It also gave an MIC (Cryptococcus neoformans [14]) of 49.5 µM (≈ 12.5 µg/mL), an IC50 (Candida albicans [15]) of 47.8 µM and an MIC (Candida albicans [15]) of 198 µM (≈ 50 µg/mL).

`CCCCCC#CCC#CCC#CCC#CCCCC(=O)O` was tested, and the IC50 (Aspergillus fumigatus [1]) was 13.3 µM, the MIC (Aspergillus fumigatus [1]) was 84.5 µM (≈ 25 µg/mL) and the Activity (SK-MEL) was “Non-toxic”. For the same compound, the IC50 (Aspergillus flavus) was greater than 169 µM, the IC50 (Trichophyton rubrum [2]) was 2.9 µM and the MIC (Trichophyton rubrum [2]) was 31.7 µM (≈ 9.4 µg/mL). For the same compound, the Activity (BT-549) was “Non-toxic”, the IC50 (Trichophyton rubrum [3]) was 8.4 µM and the MIC (Trichophyton rubrum [3]) was 15.8 µM (≈ 4.68 µg/mL). For the same compound, the IC50 (Candida albicans [4]) was 5 µM, the MIC (Candida albicans [4]) was 42.2 µM (≈ 12.5 µg/mL) and the IC50 (Aspergillus niger) was 100 µM. It also gave an IC50 (Candida albicans [5]) of 8.1 µM, an MIC (Candida albicans [5]) of 63.3 µM (≈ 18.8 µg/mL) and an IC50 (Aspergillus fumigatus [6]) of 10 µM. The MIC (Aspergillus fumigatus [6]) was 84.5 µM (≈ 25 µg/mL), the IC50 (Cryptococcus neoformans [7]) was greater than 169 µM and the Activity (Vero) was “Non-toxic”. The IC50 (Pichia kudriavzevii) was greater than 169 µM, the IC50 (Candida albicans [8]) was 3.5 µM and the MIC (Candida albicans [8]) was 42.2 µM (≈ 12.5 µg/mL). The IC50 [9] was 6.7 µM, the MIC [9] was 31.7 µM (≈ 9.4 µg/mL) and the Activity (KB) was “Non-toxic”. It also gave an IC50 [10] of 14.2 µM, an MIC [10] of 21.1 µM (≈ 6.25 µg/mL) and an IC50 (Candida albicans [11]) of 1.7 µM. The MIC (Candida albicans [11]) was 42.2 µM (≈ 12.5 µg/mL), the Activity (LLC-PK1) was “Non-toxic” and the Activity (SK-OV-3) was “Non-toxic”. It also gave an IC50 (Candida albicans [12]) of 4 µM, an MIC (Candida albicans [12]) of 31.7 µM (≈ 9.4 µg/mL) and an IC50 (Candida albicans [13]) of 4.5 µM. It also gave an MIC (Candida albicans [13]) of 63.3 µM (≈ 18.8 µg/mL), an IC50 (Candida tropicalis) of 27.7 µM and an IC50 (Candida parapsilosis) of 5.4 µM. For the same compound, the MIC (Candida parapsilosis) was 63.3 µM (≈ 18.8 µg/mL), the IC50 (Candida albicans [15]) was 2 µM and the MFC (Candida albicans [15]) was 21.1 µM (≈ 6.25 µg/mL). The MIC (Candida albicans [15]) was 5.3 µM (≈ 1.57 µg/mL).
